The nature of data set [1]: Tmax in Sprague-Dawley rat at 10 mg/kg, po administered via gavage by LC-MS analysis. It counts as ADME, organism-based. The settings on record: in vivo.
A short description of data set [2]: Cmax in Sprague-Dawley rat at 10 mg/kg, po administered via gavage by LC-MS analysis. It counts as ADME, organism-based. Set-up: route oral, dose 10 mg/kg. The settings on record: in vivo.
Data set [3] concerns the target Receptor tyrosine-protein kinase erbB-2 (Homo sapiens, UniProt P04626, G778D). In words: Inhibition of human recombinant ERBB2 G778D mutant (676 to end residues) using poly(Glu,Tyr)4:1 as substrate incubated for 40 mins in presence of [gamma33P-ATP] by radiometric scintillation counting analysis.
Data set [4] has as its target Tyrosine-protein kinase receptor TYRO3 (Homo sapiens, UniProt Q06418). In words: Inhibition of human recombinant RSE (451 to end residues) using KVEKIGEGTYGVVYK as substrate incubated for 40 mins in presence of [gamma33P-ATP] by radiometric scintillation counting analysis. A digest of the protocol: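 Radiometric kinase assay run as an external profiling service, with ATP at the Km of each kinase. IC50 values are means of two independent experiments.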

Data set [5] relates to MV4-11. In words: Antiproliferative activity against human MV4-11 cells assessed as reduction in cell viability incubated for 72 hrs by MTT assay. It counts as functional, cell-based. Particulars: MV4-11, 72 h. The essentials:
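MTT viability assay. ATCC cell lines were grown in designated medium with 10% FBS at 37 °C, 5% CO2. Cells seeded at 1500−30000 per well and incubated 24 h, then exposed to compound (0−10 μg/mL) for 72 h. MTT added for 2−4 h. Formazan dissolved in DMSO (adherent) or acidified SDS overnight (suspension), absorbance read at 570 nm. Triplicates; IC50 calculated.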
On the technique in general: Tetrazolium assays rely on reduction of a dye to a coloured formazan, in cell work by metabolically active cells.

Data set [6] deals with MDA-MB-231. In words: Induction of apoptosis in human MDA-MB-231 cells assessed as late apoptotic cells at 0.1 uM incubated for 24 hrs by annexin V-FITC and propidium iodide staining based flow cytometry analysis (reference value: 0.85 %). It counts as functional. On the technique in general: Flow cytometry measures light scatter and fluorescence of single cells or particles in a stream.

Data set [7] deals with MDA-MB-231. In words: Inhibition of Fra1 phosphorylation in human MDA-MB-231 cells at >0.03 uM incubated for 20 hrs by Western blot analysis. It counts as functional, cell-based. Particulars: dose microM >0.03, time 20.0 hrs. A digest of the protocol: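 MDA-MB-231 cells treated with a series of concentrations for 20 h at 37 °C. Cells washed with ice-cold saline and lysed in RIPA buffer with protease cocktail. Lysates cleared at 12000 rpm for 10 min at 4 °C and protein quantified by Bradford. Equal protein separated by SDS-PAGE, transferred to PVDF and probed with antibodies.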
In general terms: A western blot detects proteins with antibodies after separation by electrophoresis.

The species named for data set [8] is Danio rerio. In words: Antiangiogenesis activity in EGFP-labelled zebrafish embryo assessed as reduction in formation of major cranial vessel at 1.25 to 5 uM incubated for overnight by fluorescence microscopic analysis. It counts as functional, organism-based. Particulars: dose 1.25-5 µM. The essentials:
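Transgenic FLK:EGFP zebrafish kept at 28 °C, pH 7.2−7.4, 14 h light/10 h dark. Embryos at 30 hpf incubated overnight with compound at 1.25, 2.5 or 5 μM beside a blank control. Fish anaesthetized, then vessels imaged by fluorescence microscopy.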

Data set [9] concerns MDA-MB-231. In words: Inhibition of tumor mitotic index in SCID mouse xenografted with human MDA-MB-231 cells assessed as reduction in Ki67 expression at 40 mg/kg, po QD for 21 days by immunohistochemical staining analysis. It counts as functional, organism-based. The settings on record: dose 40.0 mg/kg/day, time 21.0 day. A digest of the protocol: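 SCID mice carried subcutaneous MDA-MB-231 xenografts (5 × 10^6 cells in 100 μL). Oral dosing in water with 25% PEG400 and 5% DMSO began at 150–200 mm3. Tumours were removed at the end of study, formalin-fixed and paraffin-embedded, then immunostained.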

Results on one molecule are retold here after ChEMBL document CHEMBL4765233, “From Lead to Drug Candidate: Optimization of 3-(Phenylethynyl)-1H-pyrazolo[3,4-d]pyrimidin-4-amine Derivatives as Agents for the Treatment of Triple Negative Breast Cancer” (J Med Chem, 2016).

Broadly, the Tmax is the time at which the peak concentration occurs. By Cmax is commonly meant the highest concentration seen after dosing. One may read the IC50 as the concentration that gives 50% inhibition.

Activity calls are given as the source filed them. No cut-off for these calls is given here.

Sequence of Receptor tyrosine-protein kinase erbB-2 (P04626 23-1255 G778D limits assumed): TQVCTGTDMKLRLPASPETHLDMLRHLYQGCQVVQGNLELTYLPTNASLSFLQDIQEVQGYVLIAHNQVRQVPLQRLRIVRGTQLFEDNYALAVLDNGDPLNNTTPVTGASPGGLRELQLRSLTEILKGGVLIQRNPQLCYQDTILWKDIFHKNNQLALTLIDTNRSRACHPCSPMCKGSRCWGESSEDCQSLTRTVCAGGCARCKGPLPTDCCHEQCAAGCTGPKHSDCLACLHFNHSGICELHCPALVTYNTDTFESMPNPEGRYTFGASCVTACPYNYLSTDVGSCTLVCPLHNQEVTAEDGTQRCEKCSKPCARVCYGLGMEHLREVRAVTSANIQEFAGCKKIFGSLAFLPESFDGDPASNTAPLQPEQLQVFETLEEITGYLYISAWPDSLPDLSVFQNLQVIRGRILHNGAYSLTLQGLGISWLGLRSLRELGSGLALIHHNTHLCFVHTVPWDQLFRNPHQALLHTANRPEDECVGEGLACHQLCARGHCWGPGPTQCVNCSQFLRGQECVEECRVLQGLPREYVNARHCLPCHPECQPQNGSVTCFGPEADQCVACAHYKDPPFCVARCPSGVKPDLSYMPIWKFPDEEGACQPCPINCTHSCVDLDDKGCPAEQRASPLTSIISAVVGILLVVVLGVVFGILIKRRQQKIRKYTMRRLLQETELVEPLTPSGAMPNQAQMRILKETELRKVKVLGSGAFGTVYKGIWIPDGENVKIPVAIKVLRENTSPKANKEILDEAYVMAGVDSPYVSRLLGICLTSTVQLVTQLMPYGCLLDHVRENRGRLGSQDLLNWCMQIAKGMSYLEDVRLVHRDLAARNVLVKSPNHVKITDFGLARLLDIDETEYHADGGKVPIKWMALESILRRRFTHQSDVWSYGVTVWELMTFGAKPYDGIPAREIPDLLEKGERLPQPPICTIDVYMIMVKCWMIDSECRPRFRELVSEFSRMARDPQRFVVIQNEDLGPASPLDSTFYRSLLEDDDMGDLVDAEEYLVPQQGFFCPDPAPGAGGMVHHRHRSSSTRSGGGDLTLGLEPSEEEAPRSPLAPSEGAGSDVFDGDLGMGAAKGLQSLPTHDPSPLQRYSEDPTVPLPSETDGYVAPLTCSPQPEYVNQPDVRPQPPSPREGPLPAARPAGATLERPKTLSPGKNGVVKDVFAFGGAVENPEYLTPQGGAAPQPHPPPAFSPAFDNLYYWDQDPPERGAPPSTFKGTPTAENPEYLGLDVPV
Sequence of Tyrosine-protein kinase receptor TYRO3 (Q06418 whole entry): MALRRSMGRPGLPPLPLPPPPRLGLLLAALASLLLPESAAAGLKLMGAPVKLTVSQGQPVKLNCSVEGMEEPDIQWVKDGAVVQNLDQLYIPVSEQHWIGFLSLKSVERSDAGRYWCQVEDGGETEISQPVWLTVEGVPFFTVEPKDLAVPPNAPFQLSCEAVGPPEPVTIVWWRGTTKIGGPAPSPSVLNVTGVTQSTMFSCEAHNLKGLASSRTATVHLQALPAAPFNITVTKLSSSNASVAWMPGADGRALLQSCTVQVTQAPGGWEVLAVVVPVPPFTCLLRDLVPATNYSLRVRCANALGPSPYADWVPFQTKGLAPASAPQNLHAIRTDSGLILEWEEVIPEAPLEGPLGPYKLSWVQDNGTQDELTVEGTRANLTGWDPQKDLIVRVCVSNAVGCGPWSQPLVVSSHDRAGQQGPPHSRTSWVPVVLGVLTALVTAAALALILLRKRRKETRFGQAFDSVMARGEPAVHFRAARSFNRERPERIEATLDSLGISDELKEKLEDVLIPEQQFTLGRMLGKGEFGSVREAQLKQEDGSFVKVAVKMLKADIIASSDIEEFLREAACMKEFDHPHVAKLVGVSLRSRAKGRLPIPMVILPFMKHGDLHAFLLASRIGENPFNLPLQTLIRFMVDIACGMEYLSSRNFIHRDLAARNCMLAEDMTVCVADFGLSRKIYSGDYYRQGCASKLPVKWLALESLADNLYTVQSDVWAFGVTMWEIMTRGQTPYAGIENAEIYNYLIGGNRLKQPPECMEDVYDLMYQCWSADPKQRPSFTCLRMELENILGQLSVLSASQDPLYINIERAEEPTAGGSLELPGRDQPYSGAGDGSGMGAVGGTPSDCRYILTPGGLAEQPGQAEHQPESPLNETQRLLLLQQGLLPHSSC

As to `Cc1ccc(NC(=O)c2ccc(C)c(C(F)(F)F)c2)cc1C#Cc1nn([C@H]2CC[C@H](O)CC2)c2ncnc(N)c12`, in data set [1], the Tmax turned out to be 4 h. Moreover, in [2], the Cmax was determined as 143 ng/mL. In addition, the figures for the IC50 in [3], in data set [4] and in data set [5] were 165 nM, 351 nM and 138 nM, respectively. Moreover, the Activity in data set [6] came out at 17.35%. Also, the inhibition entry in data set [7] and in [9] was “Active” each time. Moreover, the result in [8] was inactive.
